Experimental data collected from several papers.
Compare with care: the assays were run in different laboratories.

| Structure (SMILES) | host | medium | route | dose | setting | endpoint | value |
| --- | --- | --- | --- | --- | --- | --- | --- |
| COc1ccc2cc3n(c(=O)c2c1OC)CCc1cc2c(cc1-3)OCO2 | male Sprague-Dawley rat | blood | oral | 50 mg/kg | – | AUC(0-t) | 0.701 µg·h/mL |
| C[C@H]1[C@@H](O)O[C@@H]2O[C@@]3(C)CC[C@H]4[C@H](C)CC[C@@H]1[C@@]24OO3 | Sprague-Dawley rat | plasma | oral | 10 mg/kg | – | AUC(0-inf) | 0.205 µg·h/mL |
| O=C(C=Cc1ccccc1)Nc1cc(-c2ccnc(N3CCC(O)CC3)c2)ccn1 | female Sprague-Dawley rat | plasma | intravenous | 5 mg/kg | – | AUC(0-inf) | 0.375 µg·h/mL |
| CC(=Nc1ccc(N=Cc2cnccn2)cc1)N(C)C | male Sprague-Dawley rat | plasma | intravenous | 20 mg/kg | – | AUC(0-t) | 0.254 µg·h/mL |
| CC1(CN)CCN(c2cnc3c(Sc4ccncc4Cl)n[nH]c3n2)CC1 | male Sprague-Dawley rat | plasma | intravenous | 2 mg/kg | – | AUC | 0.151 µg·h/mL |
| N#C[C@@]12C[C@@H]1[C@@H](n1cnc3c(N[C@@H](C4CCC4)C4CC4)nc(I)nc31)[C@H](O)[C@@H]2O | male Wistar rat | plasma | oral | 3 mg/kg | – | AUC(0-t) | 0.0664 µg·h/mL |
| O=C1c2ccncc2C(=O)c2c1[nH]c1ccccc21 | rat | plasma | intravenous | 1 mg/kg | single dose | AUC(0-inf) | 1430 nM·h |
| O=C1CC[C@H](N2Cc3cc(N4CCN(CC5CCN(c6ccc([C@@H]7c8ccc(O)cc8CC[C@@H]7c7ccccc7)cc6)CC5)CC4)ccc3C2=O)C(=O)N1 | female Sprague-Dawley rat | plasma | oral | 20 mg/kg | fed | AUC(0-t) | 18.4 µg·h/mL |
